Measurements: ChEMBL document CHEMBL1944574, “Inhibition of monoamine oxidase by selected C6-substituted chromone derivatives” (Eur J Med Chem, 2012)

Experiments:
[1] = molecular target: T1, Amine oxidase [flavin-containing] A (Homo sapiens, UniProt P21397); assay: Inhibition of recombinant human monoamine oxidase A expressed in insect microsomes using kynuramine as substrate after 20 mins by fluorescence spectrophotometry; parameters: species or system Microsome
T1 sequence (P21397 whole entry): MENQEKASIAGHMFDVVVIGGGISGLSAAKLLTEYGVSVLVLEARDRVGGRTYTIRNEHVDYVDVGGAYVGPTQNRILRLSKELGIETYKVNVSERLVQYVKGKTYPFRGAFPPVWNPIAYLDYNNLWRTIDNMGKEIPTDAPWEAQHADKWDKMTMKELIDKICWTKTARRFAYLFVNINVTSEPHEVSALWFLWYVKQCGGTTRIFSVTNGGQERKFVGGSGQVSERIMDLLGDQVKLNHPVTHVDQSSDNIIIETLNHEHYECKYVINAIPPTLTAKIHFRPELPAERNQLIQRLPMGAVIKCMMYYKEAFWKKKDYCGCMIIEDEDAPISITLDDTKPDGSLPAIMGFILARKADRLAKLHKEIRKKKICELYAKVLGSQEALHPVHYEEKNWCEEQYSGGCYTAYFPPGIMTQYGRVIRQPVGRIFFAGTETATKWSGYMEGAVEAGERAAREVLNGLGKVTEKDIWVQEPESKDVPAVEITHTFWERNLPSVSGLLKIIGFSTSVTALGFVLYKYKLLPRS
Method in brief: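 Enzyme source: insect-cell microsomes with recombinant human MAO-A or MAO-B at 0.0075 mg protein/mL, with kynuramine as substrate. Buffer was potassium phosphate 100 mM, pH 7.4, made isotonic with 20.2 mM KCl. Six inhibitor concentrations (0–100 µM) spanned at least 3 log units. Incubation was 20 min at 37 °C, then stopped with 2 N NaOH. 4-Hydroxyquinoline was read by fluorescence ([…] nm as printed) against a 0.047–1.56 µM standard curve. IC50 came from sigmoidal fits of initial rate versus log inhibitor, in triplicate, mean ± SD.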

[2] = molecular target: T2, Amine oxidase [flavin-containing] B (Homo sapiens, UniProt P27338); assay: Inhibition of recombinant human monoamine oxidase B expressed in insect microsomes using kynuramine as substrate after 20 mins by fluorescence spectrophotometry; parameters: species or system Microsome
T2 sequence (P27338 whole entry): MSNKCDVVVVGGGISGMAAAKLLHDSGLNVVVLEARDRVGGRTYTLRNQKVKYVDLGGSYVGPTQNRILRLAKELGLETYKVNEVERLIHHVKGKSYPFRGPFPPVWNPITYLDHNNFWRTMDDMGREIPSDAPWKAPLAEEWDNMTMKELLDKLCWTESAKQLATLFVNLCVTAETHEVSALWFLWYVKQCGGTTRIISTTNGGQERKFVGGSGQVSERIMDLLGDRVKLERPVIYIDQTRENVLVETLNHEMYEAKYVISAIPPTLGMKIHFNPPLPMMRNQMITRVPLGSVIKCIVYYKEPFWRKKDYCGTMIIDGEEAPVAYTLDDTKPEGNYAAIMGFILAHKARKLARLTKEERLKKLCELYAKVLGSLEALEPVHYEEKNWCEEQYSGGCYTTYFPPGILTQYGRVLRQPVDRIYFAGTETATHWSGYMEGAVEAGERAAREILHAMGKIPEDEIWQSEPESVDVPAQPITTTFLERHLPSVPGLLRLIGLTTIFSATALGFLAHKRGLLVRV
Method in brief: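 Enzyme source: insect-cell microsomes with recombinant human MAO-A or MAO-B at 0.0075 mg protein/mL, with kynuramine as substrate. Six inhibitor concentrations (0–100 µM) spanned at least 3 log units. Incubation was 20 min at 37 °C, then stopped with 2 N NaOH. IC50 came from sigmoidal fits of initial rate versus log inhibitor, in triplicate, mean ± SD.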

Homo sapiens = species: Homo sapiens; assay: Selectivity index, ratio of IC50 for recombinant human monoamine oxidase A to IC50 for recombinant human monoamine oxidase B
[3] = molecular target: T2, Amine oxidase [flavin-containing] B; assay: Competitive inhibition of recombinant human monoamine oxidase B at 0.064 uM preincubated for 15 to 60 mins before kynuramine substrate addition measured after 15 mins by Lineweaver-Burk plot analysis; conditions: 0.25 h
[4] = molecular target: T1, Amine oxidase [flavin-containing] A; assay: Competitive inhibition of recombinant human monoamine oxidase A at 0.190 uM preincubated for 15 to 60 mins before kynuramine substrate addition measured after 15 mins; conditions: 0.25 h, 0.19 µM

SMILES	IC50 [1]	IC50 [2]	Ratio IC50 (Homo sapiens)	inhibition (INH) [3]	inhibition (INH) [4]
Cc1cccc(COc2ccc3occc(=O)c3c2)c1	1130 nM	19 nM	59	–	–
O=c1ccoc2ccc(OCc3ccc(Br)cc3)cc12	95 nM	3.3 nM	29	Active	Active
O=c1ccoc2ccc(OCc3ccc(Cl)cc3)cc12	106 nM	–	–	–	–
O=c1ccoc2ccc(OCc3cccc(Br)c3)cc12	386 nM	2 nM	193	–	–
O=c1ccoc2ccc(OCc3ccccc3)cc12	3300 nM	53 nM	62	–	–
O=c1ccoc2ccc(OCCc3ccccc3)cc12	3120 nM	21 nM	149	–	–
N#Cc1cccc(COc2ccc3occc(=O)c3c2)c1	255 nM	76 nM	3	–	–
O=c1ccoc2ccc(OCc3cccc(F)c3)cc12	1230 nM	13 nM	95	–	–

The remaining compounds from weak to strong by IC50 [1], led by results:

IC50 [1]	IC50 [2]	Ratio IC50 (Homo sapiens)	inhibition (INH) [3]	inhibition (INH) [4]	SMILES
3490 nM	6 nM	582	–	–	Cc1ccc(COc2ccc3occc(=O)c3c2)cc1
1910 nM	57 nM	34	–	–	O=c1ccoc2ccc(OCCCc3ccccc3)cc12
879 nM	2 nM	440	–	–	O=c1ccoc2ccc(OCc3ccc(C(F)(F)F)cc3)cc12
480 nM	27 nM	18	–	–	O=c1ccoc2ccc(OCCc3ccc(Br)cc3)cc12
424 nM	3.6 nM	118	–	–	O=c1ccoc2ccc(OCc3cccc(Cl)c3)cc12
322 nM	–	–	–	–	O=c1ccoc2ccc(OCc3ccc(F)cc3)cc12
175 nM	22 nM	8	–	–	N#Cc1ccc(COc2ccc3occc(=O)c3c2)cc1
